Common to all, as to type: functional, Mus musculus
Test [1] deals with B16. As to the kind of experiment: Antitumor activity against B16 melanoma from B6 D2 F1 female mice as average weight change of animals between day 1 and day 5 after tumor implementation at a dose of 0.50 mg/kg/day (repeated ip injections, day 1-9). The following applies: route intraperitoneal. The method in brief:
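B6D2F1 female mice (C57BL/6 × DBA/2) were implanted ip on day 0 with 0.5 mL of B16 suspension (1 g tumor homogenized in 9 mL 0.9% saline). Ip treatment was given once daily, day 1 to day 9. Body weight was recorded on days 1 and 5 after implantation, and the mean change per group was reported.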

The subject of test [2] is L1210. Kind of test: Antitumor activity against L1210 Lymphoid Leukemia from CDF1 female mice as Median survival time of treated mice at a dose of 1.0 mg/kg/day. The method in brief:
(§1)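 L1210 leukemia, 10⁵ cells ip on day 0 into CDF1 female mice (BALB/c ♀ × DBA/2 ♂). Drug in 2% methanol given ip on days 1, 5 and 9, 10 mice per group. Survivors and body weight recorded on days 1 and 5, with toxicity as survivors on day 5. Deaths followed for 30 days. T/C = treated/control median survival time, significant at ≥125%.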

Test [3] relates to L1210. As to the kind of experiment: Antitumor activity against L1210 Lymphoid Leukemia from CDF1 female mice (T/C) as median survival time of treated mice (T) over that of control mice (C) at a dose of 0.25 mg/kg/day. The method in brief: as §1
Test [4] has as its system B16. As to the kind of experiment: Antitumor activity against B16 melanoma from B6 D2 F1 female mice(T/C) as median survival time of treated mice (T) over that of control mice (C) at a dose of 0.50 mg/kg/day (repeated ip injections, day 1-9). The following applies: route intraperitoneal. In a few lines:
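B16 melanoma homogenate (1 g tumor in 9 mL 0.9% saline), 0.5 mL implanted ip on day 0 in B6D2F1 female mice (C57BL/6 ♀ × DBA/2 ♂). Treatment ip once daily from day 1 to day 9. Toxicity scored as survivors on day 5. Median survival recorded and T/C computed as treated/control median survival, ≥125% significant.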

Test [5] concerns B16. As to the kind of experiment: Antitumor activity against B16 melanoma from B6 D2 F1 female mice evaluated as the number of survivors on day 5 at a dose of 0.25 mg/kg/day. In a few lines: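 B6D2F1 female mice (C57BL/6 ♀ × DBA/2 ♂) implanted ip on day 0 with 0.5 mL of B16 tumor suspension (1 g homogenized in 9 mL 0.9% saline). Dosing ip on days 1, 5 and 9. Day-5 survivors give toxicity. Median survival of treated vs control mice gives T/C%, with ≥125% significant.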

Test [6] has as its system L1210. Kind of test: Antitumor activity against L1210 Lymphoid Leukemia from CDF1 female mice (T/C) as median survival time of treated mice (T) over that of control mice (C) at a dose of 0.50 mg/kg/day. The method in brief:
as §1

Take `COc1ccc(C[C@H]2C(=O)O[C@H](C)[C@H](NC(=O)[C@@H](CC(C)C)N(C)C(=O)C3CCCN3C(=O)[C@@H](C)O)C(=O)NC(C(C)C)[C@H](O)CC(=O)O[C@@H](C(C)C)C(=O)[C@H](C)C(=O)N[C@@H](CC(C)C)C(=O)N3CCC[C@H]3C(=O)N2C)cc1` (stereo partly specified) [NORDIDEMNIN]: the Body weight change in the test on B16 [1] is -2.3 g. In addition, the “median survival time, days” value in the test with L1210 [2] is recorded as 11.2. Further, the T/C in the test with L1210 [3] came to 111%; in the test on B16 [4], 52%; with L1210 [6] it was 117%. In addition, the Toxicity with B16 [5] turned out to be 1.

What is called T/C is the ratio of treated to control.

Values taken from ChEMBL document CHEMBL1125226, “Antineoplastic activity of didemnin congeners: nordidemnin and modified chain analogues” (1991).
